Measurements of several laboratories.
Each line is one published result; the experiments were not run side by side. Converted amounts (≈) assume the structure as drawn.

CO[C@H]1/C=C/O[C@@]2(C)Oc3c(C)c(O)c4c(c3C2=O)C2=NC3(CCN(CC(C)C)CC3)NC2=C(NC(=O)/C(C)=C\C=C\[C@H](C)[C@H](O)[C@@H](C)[C@@H](O)[C@@H](C)[C@H](OC(C)=O)[C@@H]1C)C4=O  MIC (Mycobacteroides abscessus; microbial growth, agar dilution; ATCC19977): 11.2 µM
CN[C@H](CC(C)C)C(=O)N[C@H]1C(=O)N[C@@H](CC(N)=O)C(=O)N[C@H]2C(=O)N[C@H]3C(=O)N[C@H](C(=O)N[C@H](C(=O)O)c4cc(O)cc(O)c4-c4cc3ccc4O)[C@H](O)c3ccc(c(Cl)c3)Oc3cc2cc(c3O[C@@H]2O[C@H](CO)[C@@H](O)[C@H](O)[C@H]2O[C@H]2C[C@](C)(N)[C@H](O)[C@H](C)O2)Oc2ccc(cc2Cl)[C@H]1O  MIC (Kocuria; microbial growth, broth dilution): 0.67 µM
CCOC(=O)/C=C1/SC(N/N=C/c2c(-c3ccc(F)cc3)nc3ncccn23)=NC1=O  inhibition zone (Pseudomonas aeruginosa; microbial growth, well diffusion; ATCC27853; 100 µg/mL): 11 mm
CCCS(=O)(=O)Oc1ccc(C=NNC(=O)CSc2nc3c(C)cccc3c(=O)n2-c2ccccc2)cc1OC  inhibition zone (Pseudomonas aeruginosa; microbial growth, well diffusion; 20 µg/mL): 2 mm
CC1(C)S[C@@H]2[C@H](NC(=O)[C@H](N)c3ccccc3)C(=O)N2[C@H]1C(=O)O  MIC (Kocuria; microbial growth, broth dilution): 1.34 µM
CC(=O)c1sc(N/N=C/c2c(-c3ccccc3)nc3ncccn23)nc1C  inhibition zone (Pseudomonas aeruginosa; microbial growth, well diffusion; ATCC27853; 100 µg/mL): 14 mm
Cc1ccc2[nH]nc(-c3nnc(Nc4ccc(F)cc4Cl)s3)c2c1  MIC (Pseudomonas aeruginosa; microbial growth; ATCC27853): 96.1 mg/L
CNC(C)C1CCC(N)C(OC2C(N)CC(N)C(OC3OCC(C)(O)C(NC)C3O)C2O)O1 (stereo not shown)  MBC (Pseudomonas aeruginosa; microbial killing, broth dilution; ATCC27853; 24 h): 8000 µM (≈ 3820 µg/mL)
COc1ccc(C=NNC(=O)CSc2nc3c(C)cccc3c(=O)n2-c2ccccc2)cc1OS(C)(=O)=O  inhibition zone (Pseudomonas aeruginosa; microbial growth, well diffusion; 20 µg/mL): 2 mm
O=C(O)c1cn(C2CC2)c2cc(N3CCNCC3)c(F)cc2c1=O  MIC90 (Pseudomonas aeruginosa; microbial growth, broth dilution): 1.56 µM (≈ 0.517 µg/mL)
